Key:
Assay type in all cases: cell-based; call rule not given here
[1] = biological target: ATP-dependent translocase ABCB1 (Homo sapiens, UniProt P08183); experiment: Inhibition of MDR1 (unknown origin) expressed in MDCK cells assessed as increase in calcein-AM accumulation after 30 mins by calcein-AM dye based fluorescence assay
Procedure, shortened: (§1)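 MDCK-MDR1 or MDCK-MRP1 cells seeded at 30,000/well and grown to confluence overnight. Compound (0.1–100 µM final, in medium) incubated 30 min at 37 °C, then calcein-AM added (2.5 µM final) for 30 min. Cells washed with ice-cold PBS and read at ex 485/em 535 nm. EC50 fitted from % fluorescence increase over untreated vs log dose. Mean ± SEM, three experiments in triplicate.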

[2] = biological target: Multidrug resistance-associated protein 1 (Homo sapiens, UniProt P33527); experiment: Inhibition of MRP1 (unknown origin) expressed in MDCK cells assessed as increase in calcein-AM accumulation incubated for 30 mins by calcein-AM dye based fluorescence assay; procedure, shortened: as §1
Multidrug resistance-associated protein 1, sequence (P33527 whole entry): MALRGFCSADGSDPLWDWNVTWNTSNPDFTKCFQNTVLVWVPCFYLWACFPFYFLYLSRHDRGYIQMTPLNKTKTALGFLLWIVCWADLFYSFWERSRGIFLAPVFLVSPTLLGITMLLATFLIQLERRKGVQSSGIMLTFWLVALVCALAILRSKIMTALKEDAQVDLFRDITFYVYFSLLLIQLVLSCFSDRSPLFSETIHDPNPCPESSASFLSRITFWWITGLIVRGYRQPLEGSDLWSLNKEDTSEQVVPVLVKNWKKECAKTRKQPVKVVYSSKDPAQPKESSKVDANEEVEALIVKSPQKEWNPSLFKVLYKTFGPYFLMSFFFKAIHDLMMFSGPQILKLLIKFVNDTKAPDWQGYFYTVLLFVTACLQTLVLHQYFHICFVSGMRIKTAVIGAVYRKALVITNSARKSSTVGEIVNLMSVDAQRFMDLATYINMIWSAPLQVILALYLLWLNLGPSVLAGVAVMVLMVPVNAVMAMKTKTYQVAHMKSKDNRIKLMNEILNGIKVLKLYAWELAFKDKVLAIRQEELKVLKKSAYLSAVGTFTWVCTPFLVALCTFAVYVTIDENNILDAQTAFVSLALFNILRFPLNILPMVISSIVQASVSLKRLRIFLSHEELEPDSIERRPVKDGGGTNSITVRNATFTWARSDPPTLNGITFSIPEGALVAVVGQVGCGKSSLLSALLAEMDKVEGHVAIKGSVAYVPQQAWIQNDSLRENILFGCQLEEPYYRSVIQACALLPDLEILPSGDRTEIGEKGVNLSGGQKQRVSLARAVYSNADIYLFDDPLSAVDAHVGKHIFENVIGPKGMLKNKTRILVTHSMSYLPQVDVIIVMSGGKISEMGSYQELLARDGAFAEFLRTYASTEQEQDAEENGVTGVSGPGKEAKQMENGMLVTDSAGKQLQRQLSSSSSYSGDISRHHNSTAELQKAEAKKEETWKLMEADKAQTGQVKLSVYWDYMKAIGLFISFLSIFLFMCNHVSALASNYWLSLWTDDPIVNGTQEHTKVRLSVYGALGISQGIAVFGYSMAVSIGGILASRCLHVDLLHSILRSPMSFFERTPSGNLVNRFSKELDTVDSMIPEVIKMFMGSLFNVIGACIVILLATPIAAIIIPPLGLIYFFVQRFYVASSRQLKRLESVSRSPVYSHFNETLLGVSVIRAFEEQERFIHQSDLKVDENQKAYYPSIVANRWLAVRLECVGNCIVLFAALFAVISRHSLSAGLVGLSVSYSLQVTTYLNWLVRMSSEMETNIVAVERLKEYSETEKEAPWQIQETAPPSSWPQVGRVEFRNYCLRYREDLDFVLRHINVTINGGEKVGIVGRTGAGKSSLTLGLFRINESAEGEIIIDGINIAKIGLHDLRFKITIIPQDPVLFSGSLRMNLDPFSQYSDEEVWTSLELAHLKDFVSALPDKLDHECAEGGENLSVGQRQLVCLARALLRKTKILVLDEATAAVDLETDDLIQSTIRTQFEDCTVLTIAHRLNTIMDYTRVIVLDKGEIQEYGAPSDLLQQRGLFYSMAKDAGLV

[3] = biological target: T1, Broad substrate specificity ATP-binding cassette transporter ABCG2 (Homo sapiens, UniProt Q9UNQ0); experiment: Inhibition of BCRP (unknown origin) expressed in MDCK cells assessed as reduction in Hoechst 33342 efflux preincubated for 30 mins followed by Hoechst 3334 addition measured after 30 mins by fluorescence assay
T1 sequence (Q9UNQ0 whole entry): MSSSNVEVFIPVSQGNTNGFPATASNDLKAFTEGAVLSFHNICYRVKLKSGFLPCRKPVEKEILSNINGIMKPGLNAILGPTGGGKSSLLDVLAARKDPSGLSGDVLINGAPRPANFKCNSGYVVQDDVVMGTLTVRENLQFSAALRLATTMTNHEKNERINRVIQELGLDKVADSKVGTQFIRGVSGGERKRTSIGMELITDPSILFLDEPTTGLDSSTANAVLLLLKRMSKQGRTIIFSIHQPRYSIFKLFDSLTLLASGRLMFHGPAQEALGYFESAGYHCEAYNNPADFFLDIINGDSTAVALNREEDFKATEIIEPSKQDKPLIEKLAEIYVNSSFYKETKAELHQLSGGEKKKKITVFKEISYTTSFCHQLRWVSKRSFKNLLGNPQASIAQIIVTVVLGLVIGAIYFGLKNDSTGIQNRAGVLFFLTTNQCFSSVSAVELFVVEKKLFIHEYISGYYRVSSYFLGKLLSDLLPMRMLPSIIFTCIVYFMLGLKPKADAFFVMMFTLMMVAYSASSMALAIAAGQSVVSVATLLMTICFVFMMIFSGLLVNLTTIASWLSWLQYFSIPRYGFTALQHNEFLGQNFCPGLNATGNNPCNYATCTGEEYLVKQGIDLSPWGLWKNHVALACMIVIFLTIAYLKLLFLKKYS
Procedure, shortened: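 MDCK-BCRP monolayers (30,000 cells/well, confluent overnight) preincubated 30 min at 37 °C with compound (0.1–100 µM final). Hoechst 33342 then added (8 µM final) for 30 min. Cells fixed 20 min in 4% PFA, washed with ice-cold PBS and read at ex 340/em 485 nm. EC50 fitted from % fluorescence increase over basal vs log dose. Mean ± SEM, three experiments in triplicate.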

[4] = biological target: MDR1 (ABCB1, P-glycoprotein) (Homo sapiens, UniProt P08183); experiment: Activity at MDR1 in human Caco2 cells assessed as efflux ratio of apparent permeability from basolateral to apical side over apical to basolateral side; conditions: Caco-2
MDR1 (ABCB1, P-glycoprotein), sequence (P08183 whole entry): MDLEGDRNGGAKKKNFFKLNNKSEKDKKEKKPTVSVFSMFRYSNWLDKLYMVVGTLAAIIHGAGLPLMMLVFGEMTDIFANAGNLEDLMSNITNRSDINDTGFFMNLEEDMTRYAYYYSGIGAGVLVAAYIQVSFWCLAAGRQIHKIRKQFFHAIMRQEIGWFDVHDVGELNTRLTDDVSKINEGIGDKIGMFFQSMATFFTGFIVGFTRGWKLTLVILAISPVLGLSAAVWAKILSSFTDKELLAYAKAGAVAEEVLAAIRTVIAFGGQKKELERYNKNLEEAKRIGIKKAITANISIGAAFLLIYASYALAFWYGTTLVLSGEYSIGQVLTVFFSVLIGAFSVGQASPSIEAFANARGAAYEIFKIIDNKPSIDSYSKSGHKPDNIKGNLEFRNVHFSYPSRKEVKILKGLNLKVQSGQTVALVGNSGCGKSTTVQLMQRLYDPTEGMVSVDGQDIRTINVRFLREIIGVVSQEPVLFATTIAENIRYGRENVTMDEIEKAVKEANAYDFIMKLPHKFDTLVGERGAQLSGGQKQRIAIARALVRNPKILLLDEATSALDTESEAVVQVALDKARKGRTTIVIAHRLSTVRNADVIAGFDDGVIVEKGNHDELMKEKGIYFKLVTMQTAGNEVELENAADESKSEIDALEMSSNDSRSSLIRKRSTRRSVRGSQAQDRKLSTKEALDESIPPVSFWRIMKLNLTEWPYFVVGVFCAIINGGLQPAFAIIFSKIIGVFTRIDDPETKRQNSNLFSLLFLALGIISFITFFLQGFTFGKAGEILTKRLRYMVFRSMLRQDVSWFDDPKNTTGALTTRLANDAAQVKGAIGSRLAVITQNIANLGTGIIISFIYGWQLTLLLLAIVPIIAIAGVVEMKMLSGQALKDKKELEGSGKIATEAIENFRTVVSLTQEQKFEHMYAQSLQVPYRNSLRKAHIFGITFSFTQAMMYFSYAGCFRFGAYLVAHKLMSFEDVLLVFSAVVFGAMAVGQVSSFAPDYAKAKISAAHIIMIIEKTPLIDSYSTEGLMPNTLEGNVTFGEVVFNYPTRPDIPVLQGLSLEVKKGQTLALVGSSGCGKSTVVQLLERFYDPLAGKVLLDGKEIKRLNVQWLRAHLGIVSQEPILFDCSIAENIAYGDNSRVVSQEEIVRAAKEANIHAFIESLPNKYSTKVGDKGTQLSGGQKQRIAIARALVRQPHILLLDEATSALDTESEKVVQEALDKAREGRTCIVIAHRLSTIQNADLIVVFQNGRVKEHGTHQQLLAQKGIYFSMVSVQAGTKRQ
Procedure, shortened: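 Caco-2 cells grown 21 days on filter inserts, then washed with HBSS and equilibrated 30 min at 37 °C. Compound at 100 µM added to the donor side and incubated 120 min at 37 °C. Papp in nm/s calculated as (VA/Area) × ([drug]acceptor/[drug]initial)/time, membrane area 0.11 cm2. BA/AB ratio from two independent experiments.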

ATP-dependent translocase ABCB1, sequence (P08183 whole entry): as above

For COc1cc2c(cc1OC)CN(Cc1ccc(-c3ccc4c(c3)C(=O)C(=O)N4)cc1)CC2, the EC50 ([1]; read-out: EC50) was 21400 nM, the EC50 [2] was “Not Active” and the EC50 ([3]; mdck) was “Not Active”. For the same molecule, the efflux ratio [4] was 8.1.

An efflux ratio [4] of 1.3 was found for COc1cc2c(cc1OC)CN(Cc1ccc(-c3ccc(O)cc3)cc1)CC2 in this work.

COc1cc2c(cc1OC)CN(Cc1ccc(-c3ccc(NC(=O)c4ccccc4)cc3)cc1)CC2 was tested, and the EC50 ([1]; mdck) was “Not Active”, the EC50 [2] was “Not Active” and the EC50 ([3]; mdck) was “Not Active”. The efflux ratio [4] was 19.9.

For CNC(=O)Nc1ccc(-c2ccc(CN3CCc4cc(OC)c(OC)cc4C3)cc2)cc1, the EC50 ([1]; read-out: EC50) was 3100 nM, the EC50 [2] was “Not Active” and the EC50 ([3]; mdck) was “Not Active”. The efflux ratio [4] was 12.8.

In the case of COc1cc2c(cc1OC)CN(Cc1ccc(-c3ccc(NC(C)=O)cc3)cc1)CC2, the EC50 ([1]; read-out: EC50) is reported as 1520 nM, the EC50 [2] is reported as “Not Active” and the EC50 ([3]; mdck) is reported as “Not Active”. For the same molecule, the efflux ratio [4] was 13.6.

COc1cc2c(cc1OC)CN(Cc1ccc(-c3ccc(NC(=O)Nc4ccccc4)cc3)cc1)CC2 was tested, and the EC50 ([1]; read-out: EC50) was 980 nM, the EC50 [2] was “Not Active” and the EC50 ([3]; mdck) was “Not Active”. For the same molecule, the efflux ratio [4] was over 20.

In the case of COc1cc2c(cc1OC)CN(Cc1ccc(-c3ccc4[nH]c(=O)[nH]c4c3)cc1)CC2, the EC50 ([1]; read-out: EC50) is reported as 29500 nM, the EC50 [2] is reported as “Not Active” and the EC50 ([3]; mdck) is reported as “Not Active”. The efflux ratio [4] was 15.

For CCCCNC(=O)Nc1ccc(-c2ccc(CN3CCc4cc(OC)c(OC)cc4C3)cc2)cc1, the EC50 ([1]; read-out: EC50) was 320 nM, the EC50 [2] was “Not Active” and the EC50 ([3]; read-out: EC50) was 46000 nM. For the same molecule, the efflux ratio [4] was 12.8.

For COc1cc2c(cc1OC)CN(Cc1ccc(-c3ccc4[nH]ccc4c3)cc1)CC2, the EC50 ([1]; read-out: EC50) was 21200 nM, the EC50 [2] was “Not Active” and the EC50 ([3]; mdck) was “Not Active”. For the same molecule, the efflux ratio [4] was 1.9.

For CCCNC(=O)Nc1ccc(-c2ccc(CN3CCc4cc(OC)c(OC)cc4C3)cc2)cc1, the EC50 ([1]; read-out: EC50) was 1100 nM, the EC50 [2] was “Not Active” and the EC50 ([3]; mdck) was “Not Active”. The efflux ratio [4] was 17.6.

With COc1cc2c(cc1OC)CN(Cc1ccc(-c3ccc(NS(=O)(=O)c4ccccc4)cc3)cc1)CC2 the EC50 ([1]; read-out: EC50) was 870 nM, the EC50 [2] was “Not Active” and the EC50 ([3]; mdck) was “Not Active”. It also gave an efflux ratio [4] of 15.

COc1cc2c(cc1OC)CN(Cc1ccc(-c3ccc4[nH]cnc4c3)cc1)CC2 was tested, and the EC50 ([1]; read-out: EC50) was 6930 nM, the EC50 [2] was “Not Active” and the EC50 ([3]; mdck) was “Not Active”. The efflux ratio [4] was 9.2.

In the case of COc1cc2c(cc1OC)CN(Cc1ccc(-c3ccc(NS(C)(=O)=O)cc3)cc1)CC2, the EC50 ([1]; read-out: EC50) is reported as 5200 nM, the EC50 [2] is reported as “Not Active” and the EC50 ([3]; mdck) is reported as “Not Active”. The efflux ratio [4] was 5.

For COc1cc2c(cc1OC)CN(Cc1ccc(-c3ccc4c(ccn4S(=O)(=O)c4ccccc4)c3)cc1)CC2, the EC50 ([1]; read-out: EC50) was 19200 nM, the EC50 [2] was “Not Active” and the EC50 ([3]; mdck) was “Not Active”. For the same molecule, the efflux ratio [4] was 4.2.

With COc1cc2c(cc1OC)CN(Cc1ccc(-c3ccc4[nH]ncc4c3)cc1)CC2 the EC50 ([1]; read-out: EC50) was 900 nM, the EC50 [2] was “Not Active” and the EC50 ([3]; mdck) was “Not Active”. It also gave an efflux ratio [4] of 12.

In the case of COc1cc2c(cc1OC)CN(Cc1ccc(-c3ccc4c(c3)CC(=O)N4)cc1)CC2, the EC50 ([1]; read-out: EC50) is reported as 1470 nM, the EC50 [2] is reported as “Not Active” and the EC50 ([3]; mdck) is reported as “Not Active”. The efflux ratio [4] was 3.6.

With COc1cc2c(cc1OC)CN(Cc1ccc(-c3ccc4c(c3)C(N3CCc5cc(OC)c(OC)cc5C3)C(=O)N4)cc1)CC2 (centres undefined) the EC50 ([1]; read-out: EC50) was 1200 nM, the EC50 [2] was “Not Active” and the EC50 ([3]; read-out: EC50) was 1800 nM. It also gave an efflux ratio [4] of 8.5.

For CCNC(=O)Nc1ccc(-c2ccc(CN3CCc4cc(OC)c(OC)cc4C3)cc2)cc1, the EC50 ([1]; read-out: EC50) was 1700 nM, the EC50 [2] was “Not Active” and the EC50 ([3]; mdck) was “Not Active”. It also gave an efflux ratio [4] of 9.3.

From ChEMBL document CHEMBL4411301, “Design, Biological Evaluation, and Molecular Modeling of Tetrahydroisoquinoline Derivatives: Discovery of A Potent P-Glycoprotein Ligand Overcoming Multidrug Resistance in Cancer Stem Cells” (J Med Chem, 2019)
